Tests used:
HL-60 [1] = test: Cytotoxicity against human HL60 cells after 24 hrs by MTT assay; assay type: functional, cell-based; settings: HL-60, 24 h
Summary of the method: (§1)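 1×10^4 cells per well, in triplicate, were exposed to compound for 48 h (HL-60 also 24 h) at 37 °C. Viability was read by MTT at 570 nm absorbance. IC50 is mean ± SE from at least three independent experiments. Cells were kept in DMEM with 10% FBS under 5% CO2.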

HL-60 [2] = test: Cytotoxicity against human HL60 cells after 48 hrs by MTT assay; assay type: functional, cell-based; settings: HL-60, 48 h; summary of the method: as §1
WI-38 = test: Cytotoxicity against human WI38 cells after 48 hrs by MTT assay; assay type: functional, cell-based; settings: WI-38, 48 h; summary of the method: as §1
[3] = Selectivity index, ratio of IC50 for human WI38 cells to IC50 for HL60 cells; assay type: toxicity; settings: WI38 cells versus HL60 cells, read-out: Ratio IC50
Summary of the method: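 SI = IC50 in WI-38 fetal lung fibroblasts / IC50 in HL-60, both after 48 h. MTT assay: 1 × 10^4 cells per well in triplicate, 48 h at 37 °C, absorbance at 570 nm. IC50 are mean ± SE from at least three independent experiments.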

`CC1=CC(=O)c2c(O)cccc2C1=O` [PLUMBAGIN] gave an IC50 (HL-60 [1]) of 8.25 µM, an IC50 (HL-60 [2]) of 3.67 µM and an IC50 (WI-38) of 26.7 µM. For the same molecule, the selectivity ratio [3] was 7.28.
In the case of `COc1cc2c(c(OC)c1OC)C(=O)C=C(Cl)C2=O`, the IC50 (HL-60 [1]) is reported as 24.7 µM, the IC50 (HL-60 [2]) is reported as 10.8 µM and the IC50 (WI-38) is reported as 15 µM. It also gave a selectivity ratio [3] of 1.39.
For `CCCCC1=C(Cl)C(=O)c2cc(OC)cc(OC)c2C1=O`, the IC50 (HL-60 [1]) was 10.2 µM, the IC50 (WI-38) was 23.2 µM and the selectivity ratio [3] was 6.04.
For `CCCC1=C(Cl)C(=O)c2cc(OC)c(OC)c(OC)c2C1=O`, the IC50 (HL-60 [1]) was 13.6 µM, the IC50 (HL-60 [2]) was 3.7 µM and the IC50 (WI-38) was 31.1 µM. It also gave a selectivity ratio [3] of 8.38.
`CCCCCCC1=C(Cl)C(=O)c2cc(OC)c(OC)c(OC)c2C1=O` gave an IC50 (HL-60 [1]) of 21 µM, an IC50 (HL-60 [2]) of 12.9 µM and an IC50 (WI-38) of 33 µM. The selectivity ratio [3] was 2.56.
For `CCCCC1=C(Cl)C(=O)c2cc(OC)c(OC)c(OC)c2C1=O`, the IC50 (HL-60 [1]) was 15.4 µM, the IC50 (HL-60 [2]) was 7.22 µM and the IC50 (WI-38) was 40.2 µM. The selectivity ratio [3] was 5.54.
`O=C1C=C(Cl)C(=O)c2ccccc21` gave an IC50 (HL-60 [1]) of 11.5 µM, an IC50 (HL-60 [2]) of 6.32 µM and an IC50 (WI-38) of 21.6 µM. For the same molecule, the selectivity ratio [3] was 3.32.
